Screening results (PubChem BioAssay)
Hits are enriched below; roughly 3.7% of the tested compounds scored in any of these assays.
Myeloid diff 2 = induction of myeloid progenitor differentiation, primary screen, cell-based, flow cytometry, MLPCN library. ER-HoxA9 myeloid progenitors, lysozyme-GFP differentiation. actives 1% (n = 360,000). calls only at 10 µM. AID 624256, 2012;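 active = normalized GFP-positive differentiation at or above the plate's own cutoff, the solvent-only control mean plus 3 SD; inconclusive = no clear call, values can overlap the other calls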;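 note: cells exposed to compound for four days before flow analysis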
EBI2 block = EBI2 receptor antagonists, beta-arrestin recruitment, primary screen, cell-based, luminescence, 7a,25-OHC stimulation, uHTS; AID 651636, 2012; 7a,25-OHC stimulated; actives 0.81% (n = 360,000); inhibition, % at 5 µM; in the data active = inhibition above about 38%;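 note: enzyme fragment complementation signal reports receptor beta-arrestin coupling in cells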
MC4R antagonist = MC4R antagonists of cAMP signaling, primary screen, cell-based, TR-FRET, antagonist arm of biased-ligand search. AID 540295, 2011. MC4R-expressing cells, MTII-stimulated cAMP, LANCE TR-FRET. inhibition, % at 6.5 µM. actives 0.48% (n = 360,000). Melanocortin receptor 4 (Homo sapiens), P32245;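 active = inhibition above its plate's cutoff, the mean of tested wells on that plate plus 3 SD, cut at about 29% in these data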
Target sequence (P32245 whole entry, looked up): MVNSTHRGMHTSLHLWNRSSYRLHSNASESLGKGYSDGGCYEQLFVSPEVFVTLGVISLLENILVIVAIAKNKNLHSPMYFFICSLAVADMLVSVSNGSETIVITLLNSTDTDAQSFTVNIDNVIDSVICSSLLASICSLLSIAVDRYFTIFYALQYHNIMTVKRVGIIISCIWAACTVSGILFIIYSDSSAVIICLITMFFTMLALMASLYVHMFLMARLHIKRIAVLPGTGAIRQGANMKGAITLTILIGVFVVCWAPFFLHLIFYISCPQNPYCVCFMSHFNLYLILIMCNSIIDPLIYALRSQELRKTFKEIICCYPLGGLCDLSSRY
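Assay system: human MC4R-expressing U2OS cells; reagent: Melanotan II stimulation of cells; dosing: 6.5 µM single dose; timing: compound 30 min, challenge 1 h, detection 1 h; signal: TR-FRET cAMP assay; replicates: one well per compound, no replicates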
MC4R barr agon = MC4R agonists recruiting beta-arrestin, primary screen, cell-based, luminescence, agonist arm of biased-ligand search; U2OS MC4R beta-arrestin complementation; percent of melanotan II response, DMSO zero; activation, % at 8.9 µM; actives 0.98% (n = 360,000);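 active = activation above a per-plate cutoff, the mean activation of sample wells on that plate plus 3 SD, cut at about 8% in these data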
Exocytosis inh = LAMP-1 surface exposure blockers, TALL-104 cells – cell-based, flow cytometry, MLPCN library, primary screen; inhibition, % at 10 µM; actives 0.66% (n = 360,000); TALL-104 LAMP-1 surface exposure; cells stimulated with thapsigargin and PMA;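 active = inhibition above about 55%, limit read from the data; inconclusive = no clear call, values can overlap the other calls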
Granule exo CP1 = inhibitors of lytic granule exocytosis, confirmation, TALL-104 cells, flow cytometry, Cherry Pick01. inhibition, % at 10 µM. LAMP-1 externalization; stimulated with PMA plus thapsigargin. shares compounds with Exocytosis inh. actives 11% (n = 1,500); in the data active = inhibition above about 60%
Numbers stand for hits; 0 = inactive; ? = inconclusive; - = no result given; ! = not active in a repeat.

SMILES | Myeloid diff 2 | EBI2 block | MC4R antagonist | MC4R barr agon | Exocytosis inh | Granule exo CP1
COc1ccc(Cl)cc1-c1cc(C(=O)N[C@H](C)c2ccccc2)[nH]n1 | 0 | 0 | 0 | 0 | 0 | -
CC(=O)Nc1cc(-c2cccc(NS(C)(=O)=O)c2)cn2c(-c3ccc(F)c(Cl)c3)cnc12 | 0 | 0 | 0 | 0 | 0 | -
CC(=O)c1cccc(NC(=O)CSC(=O)c2ccccc2)c1 | 0 | 0 | 0 | 0 | 0 | -
O=C(Nc1ccccc1)c1cc(C2CCCCN2C(=O)c2cccs2)on1 (stereo not given) | 0 | 0 | 0 | 0 | 0 | -
O=C(Nc1cc(C(F)(F)F)ccc1Cl)C(Sc1ccccn1)c1ccccc1 (stereo not given) | 0 | 0 | 0 | 0 | 104.3 | 0
COCCCNc1nc2nonc2nc1N1CCC(C(C)N2CCOCC2)CC1 (stereo not given) | 0 | 0 | 0 | 0 | 0 | -
Cc1cc(OC(C)C(=O)N2CCN(c3ccc(F)cc3)CC2)c2c(C)c(C)c(=O)oc2c1 (stereo not given) | 0 | 0 | 0 | 0 | 64 | 0
C=CCOc1ccccc1CN1CCN(CCc2ccccc2)C(CCO)C1 (stereo not given) | 0 | 0 | 0 | 0 | 58.4 | 0
CCOc1ccc(NC(=O)C2C(c3ccccc3)C2(Cl)Cl)cc1 (stereo not given) | 0 | 0 | 0 | 0 | 81 | 0
COc1cccc(C(=O)N(C)Cc2c(C)nn(C3CCS(=O)(=O)C3)c2C)c1 (stereo not given) | 0 | 0 | 0 | 0 | 0 | -
Cc1ccc(/C=N/NC(=O)Cn2nnc(N)n2)cc1 | 0 | 0 | 0 | 0 | 0 | -
O=C(Nc1ccccc1C(=O)Nc1ccc(Br)cn1)c1cccc([N+](=O)[O-])c1 | ? | 0 | 0 | 0 | 0 | -
COc1ccc(-c2cc(C3CCN(Cc4ccc([N+](=O)[O-])cc4)CC3)[nH]n2)cc1 | 0 | 0 | 0 | 0 | 0 | -
COc1ccccc1C(=O)COC(=O)c1c(-c2ccccc2)noc1C | 0 | 0 | 0 | 0 | 0 | -
Cn1c(=O)n(C)c2cc(CNC(=O)[C@H]3O[C@@H](n4ccc(=O)[nH]c4=O)[C@H](O)[C@@H]3O)ccc21 | 0 | 0 | - | - | 0 | -
Cc1cccc2c1-c1sc(C(=O)NCCCN3CCCC(C)C3)cc1CO2 (stereo not given) | ? | 0 | 0 | 0 | 85.0 | 0
Cc1ccc(Cl)cc1NC(=O)[C@@H]1CCC(=O)N1C1OC(=O)c2ccccc21 (stereo not given in full) | 0 | 0 | 0 | 0 | 0 | -
Cc1ccc(C)c(/C=N/Nc2nc3ccccc3c(=O)n2O)c1 | 0 | 0 | 0 | 0 | 0 | -
Cc1cc2nc(-c3ccco3)c(Cc3cccc(Cl)c3)n2c(C)c1Br | 0 | 0 | - | - | 73 | 0
Cc1ccc(-c2nn(-c3ccccc3)cc2CN(Cc2ccccc2)C(=O)c2ccco2)o1 | 0 | 0 | 0 | 0 | 107.7 | 103.9
Cc1cc2nc(-c3ccc(=O)[nH]c3)n(Cc3ccccc3)c2cc1C | 0 | 0 | 0 | 0 | 0 | -
CCCCCCSc1cccc(-c2nc3ccccn3c2NCc2ccccc2)c1 | 0 | 0 | 0 | 0 | 58.2! | 95.4
O=C1CCC([N+](=O)[O-])C(c2ccccc2F)N1 (stereo not given) | 0 | 0 | 0 | 0 | 0 | -
O=C(c1ccccc1)c1ccc2c(c1)OCCOCCOCCOCCO2 | 0 | 0 | 0 | 0 | 71.6 | 0
CCOC(=O)c1c(NC(=O)COC(=O)c2ccc(C)s2)sc2c1CC(C)(C)NC2(C)C | 0 | 0 | 0 | 0 | 63.9 | 0
SMILES | Myeloid diff 2 | EBI2 block | MC4R antagonist | MC4R barr agon | Exocytosis inh | Granule exo CP1
Cc1cc(C)nc(NC(=NCCc2c[nH]c3ccccc23)NC(=O)C(C)(C)C)n1 | 0 | 0 | 0 | 0 | 83.4 | 0
CCCN1CCN(CCCNC(=O)c2cc3c(s2)-c2c(C)cccc2OC3)CC1 | 0 | 0 | 0 | 0 | 64.7 | 0
COc1ccc2sc(N(CCCN(C)C)C(=O)c3ccc(S(=O)(=O)N(C)Cc4ccccc4)cc3)nc2c1 | 0 | 0 | 0 | 0 | 0 | -
CNC(=O)/C(C#N)=C\c1ccc(CNS(=O)(=O)c2ccccc2)o1 | 0 | 0 | 0 | 0 | 0 | -
Cn1c(N)c(C(=O)COC(=O)CC(NC(N)=O)c2ccc(Cl)cc2)c(=O)n(C)c1=O (stereo not given) | 0 | 0 | 0 | 0 | 0 | -
COc1ccc(C2=C(c3ccc(OC)c(OC)c3)CN3CCCCC3C2)cc1 (stereo not given) | 0 | 0 | 0 | 0 | 0 | -
